Source: PMC9933479 (ACS Omega, 2023)

What was measured:
Assay in all cases: MTT assay, cytotoxicity/growth inhibition
[1] = system: PC-3 (prostate carcinoma); assay type: cell-based; settings: Homo sapiens; for inhibition at 20 µM: 48 h, read-out: Cytotoxic Activity (% Growth Inhibition)
Outline: (§1)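 Cells were grown in RPMI (A549, HCT-116, PC-3) or DMEM (MCF-7) with 10% FBS at 37 °C and 5% CO2. Seeding per well was […] and PC-3 8 × 10^4 cells. […] MTT 250 μg/mL, 4 h; DMSO; A570; triplicate; mean ± SE.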

A549 (lung carcinoma) = assay type: cell-based, human; settings: for IC50 / inhibition at 20 µM: Homo sapiens; for IC50: A549; for inhibition at 20 µM: A549, 48 h, read-out: Cytotoxic Activity (% Growth Inhibition), A549, 20 μM concentration, MTT, 48 h; for Cytotoxic Activity (% Growth Inhibition): A549, 20 μM concentration, MTT, 48 h, 20 µM
Outline: as §1

MCF-7 (breast carcinoma) = assay type: cell-based; settings: Homo sapiens; for IC50: MCF7; for inhibition at 20 µM: MCF7, 48 h, read-out: Cytotoxic Activity (% Growth Inhibition)
Outline: as §1

[2] = system: HCT-116 (colon carcinoma); assay type: cell-based; settings: Homo sapiens; for IC50: HCT-116; for inhibition at 20 µM: HCT-116, 48 h, read-out: Cytotoxic Activity (% Growth Inhibition)
Outline: as §1

## C[C@]1(CO)C2CC=C(COC(=O)c3ccccc3C(F)(F)F)[C@@H](/C=C/C3=CCOC3=O)[C@]2(C)CC[C@H]1O (stereo partly drawn) [Compound 9n, ((1S,5R,6R,8aR)-6-Hydroxy-5-(hydroxymethyl)-5,8a-dimethyl-1-((E)-2-(2-oxo-2,5-dihydrofuran-3-yl)vinyl)-1,4,4a,5,6,7,8,8a-octahydronaphthalen-2-yl)methyl 2-(Trifluoromethyl)benzoate]
[1]
  IC50: 5.7 µM
  inhibition at 20 µM: 72.2 ± 0.41%
A549 (lung carcinoma)
  IC50: > 20 µM
  inhibition at 20 µM: 5.6 ± 0.14%
MCF-7 (breast carcinoma)
  IC50: > 20 µM
  inhibition at 20 µM: 18 ± 0.58%
[2]
  IC50: > 20 µM
  inhibition at 20 µM: 44.9 ± 0.78%

## C[C@@]12COC(c3ccccc3)O[C@@H]1CC[C@]1(C)C2CC=C(COC(=O)c2cccc(C(F)(F)F)c2)[C@H]1/C=C/C1=CCOC1=O (stereo partly drawn) [Compound 8h, ((4aR,6aR,7S,10bR)-6a,10b-Dimethyl-7-((E)-2-(2-oxo-2,5-dihydrofuran-3-yl)vinyl)-3-phenyl-4a,5,6,6a,7,10,10a,10b-octahydro-1H-naphtho[2,1-d][1,3]dioxin-8-yl)methyl 3-(Trifluoromethyl)benzoate]
[1]
  inhibition at 20 µM: 54 ± 0.62%
A549 (lung carcinoma)
  Cytotoxic Activity (% Growth Inhibition): 69.48 ± 0.42%
  inhibition at 20 µM: 69%
MCF-7 (breast carcinoma)
  inhibition at 20 µM: 0%
[2]
  inhibition at 20 µM: 4.8 ± 0.02%

## C[C@@]12COC(c3ccccc3)O[C@@H]1CC[C@]1(C)C2CC=C(COC(=O)c2ccoc2)[C@H]1/C=C/C1=CCOC1=O (stereo partly drawn) [Compound 8g, ((4aR,6aR,7S,10bR)-6a,10b-Dimethyl-7-((E)-2-(2-oxo-2,5-dihydrofuran-3-yl)vinyl)-3-phenyl-4a,5,6,6a,7,10,10a,10b-octahydro-1H-naphtho[2,1-d][1,3]dioxin-8-yl)methyl Furan-3-carboxylate]
[1]
  inhibition at 20 µM: 25 ± 0.58%
A549 (lung carcinoma)
  inhibition at 20 µM: 40.95 ± 0.39%
MCF-7 (breast carcinoma)
  inhibition at 20 µM: 0%
[2]
  inhibition at 20 µM: 0%

## COc1cc(OC)cc(C(=O)OCC2=CCC3[C@](C)(CO)[C@H](O)CC[C@@]3(C)[C@@H]2/C=C/C2=CCOC2=O)c1 (stereo partly drawn) [Compound 9j, ((1S,5R,6R,8aR)-6-Hydroxy-5-(hydroxymethyl)-5,8a-dimethyl-1-((E)-2-(2-oxo-2,5 dihydrofuran-3-yl)vinyl)-1,4,4a,5,6,7,8,8a-octahydronaphthalen-2-yl)methyl 3,5-Dimethoxybenzoate]
[1]
  IC50: 6.1 µM
  inhibition at 20 µM: 70 ± 0.82%
A549 (lung carcinoma)
  IC50: > 20 µM
  inhibition at 20 µM: 8.7 ± 0.45%
MCF-7 (breast carcinoma)
  IC50: 16.6 µM
  inhibition at 20 µM: 51 ± 0.49%
[2]
  IC50: > 20 µM
  inhibition at 20 µM: 23.9 ± 0.49%

## COc1cc(C(=O)OCC2=CCC3[C@]4(C)COC(c5ccccc5)O[C@@H]4CC[C@@]3(C)[C@@H]2/C=C/C2=CCOC2=O)cc(OC)c1OC (stereo partly drawn) [Compound 8k, ((4aR,6aR,7S,10bR)-6a,10b-Dimethyl-7-((E)-2-(2-oxo-2,5-dihydrofuran-3-yl)vinyl)-3-phenyl-4a,5,6,6a,7,10,10a,10b-octahydro-1H-naphtho[2,1-d][1,3]dioxin-8-yl)methyl 3,4,5-Trimethoxybenzoate]
[1]
  inhibition at 20 µM: 5.6 ± 0.59%
A549 (lung carcinoma)
  inhibition at 20 µM: 20.4 ± 0.73%
MCF-7 (breast carcinoma)
  inhibition at 20 µM: 46 ± 0.77%
[2]
  inhibition at 20 µM: 50 ± 0.62%

## COc1cc(OC)cc(C(=O)OCC2=CCC3[C@]4(C)COC(c5ccccc5)O[C@@H]4CC[C@@]3(C)[C@@H]2/C=C/C2=CCOC2=O)c1 (stereo partly drawn) [Compound 8j, ((4aR,6aR,7S,10bR)-6a,10b-Dimethyl-7-((E)-2-(2-oxo-2,5-dihydrofuran-3-yl)vinyl)-3-phenyl-4a,5,6,6a,7,10,10a,10b-octahydro-1H-naphtho[2,1-d][1,3]dioxin-8-yl)methyl 3,5-Dimethoxybenzoate]
[1]
  inhibition at 20 µM: 55.8 ± 0.49%
A549 (lung carcinoma)
  Cytotoxic Activity (% Growth Inhibition): 51 ± 0.48%
  inhibition at 20 µM: < 52%
MCF-7 (breast carcinoma)
  inhibition at 20 µM: 48 ± 0.91%
[2]
  inhibition at 20 µM: 47.2 ± 0.75%

## C[C@@]12COC(c3ccccc3)O[C@@H]1CC[C@]1(C)C2CC=C(COC(=O)Cc2ccc(Cl)c(Cl)c2)[C@H]1/C=C/C1=CCOC1=O (stereo partly drawn) [Compound 8v, ((4aR,6aR,7S,10bR)-6a,10b-Dimethyl-7-((E)-2-(2-oxo-2,5-dihydrofuran-3-yl)vinyl)-3-phenyl-4a,5,6,6a,7,10,10a,10b-octahydro-1H-naphtho[2,1-d][1,3]dioxin-8-yl)methyl 2-(3,4-Dichlorophenyl)acetate]
[1]
  IC50: 8.4 µM
  inhibition at 20 µM: 70.3 ± 0.54%
A549 (lung carcinoma)
  IC50: > 20 µM
  inhibition at 20 µM: 41.6 ± 0.98%
MCF-7 (breast carcinoma)
  IC50: > 20 µM
  inhibition at 20 µM: 34 ± 0.28%
[2]
  IC50: > 20 µM
  inhibition at 20 µM: 12.5 ± 0.78%

## C[C@@]12COC(c3ccccc3)O[C@@H]1CC[C@]1(C)C2CC=C(COC(=O)c2ccccc2)[C@H]1/C=C/C1=CCOC1=O (stereo partly drawn) [Compound 8a, ((4aR,6aR,7S,10bR)-6a,10b-Dimethyl-7-((E)-2-(2-oxo-2,5-dihydrofuran-3-yl)vinyl)-3-phenyl-4a,5,6,6a,7,10,10a,10b-octahydro-1H-naphtho[2,1-d][1,3]dioxin-8-yl)methyl Benzoate]
[1]
  IC50: > 20 µM
  inhibition at 20 µM: 0%
A549 (lung carcinoma)
  Cytotoxic Activity (% Growth Inhibition): 72.82 ± 0.05%
  IC50: 10.6 µM
  inhibition at 20 µM: 72%
MCF-7 (breast carcinoma)
  IC50: > 20 µM
  inhibition at 20 µM: 9.68 ± 0.14%
[2]
  IC50: > 20 µM
  inhibition at 20 µM: 21.12 ± 0.19%

## COc1cccc(C(=O)OCC2=CCC3[C@](C)(CO)[C@H](O)CC[C@@]3(C)[C@@H]2/C=C/C2=CCOC2=O)c1 (stereo partly drawn) [Compound 9b, ((1S,5R,6R,8aR)-6-Hydroxy-5-(hydroxymethyl)-5,8a-dimethyl-1-((E)-2-(2-oxo-2,5-dihydrofuran-3-yl)vinyl)-1,4,4a,5,6,7,8,8a-octahydronaphthalen-2-yl)methyl 3-Methoxybenzoate]
[1]
  inhibition at 20 µM: 7 ± 0.58%
A549 (lung carcinoma)
  inhibition at 20 µM: 39.85 ± 0.26%
MCF-7 (breast carcinoma)
  inhibition at 20 µM: 14.6 ± 0.09%
[2]
  inhibition at 20 µM: 0%

## C[C@@]12COC(c3ccccc3)O[C@@H]1CC[C@]1(C)C2CC=C(COC(=O)c2cccc(Br)c2)[C@H]1/C=C/C1=CCOC1=O (stereo partly drawn) [Compound 8e, ((4aR,6aR,7S,10bR)-6a,10b-Dimethyl-7-((E)-2-(2-oxo-2,5-dihydrofuran-3-yl)vinyl)-3-phenyl-4a,5,6,6a,7,10,10a,10b-octahydro-1H-naphtho[2,1-d][1,3]dioxin-8-yl)methyl 3-Bromobenzoate]
[1]
  inhibition at 20 µM: 0%
A549 (lung carcinoma)
  inhibition at 20 µM: 31.59 ± 0.23%
MCF-7 (breast carcinoma)
  inhibition at 20 µM: 0%
[2]
  inhibition at 20 µM: 0%

## C[C@@]12COC(c3ccccc3)O[C@@H]1CC[C@]1(C)C2CC=C(COC(=O)c2ccc(Br)cc2F)[C@H]1/C=C/C1=CCOC1=O (stereo partly drawn) [Compound 8m, ((4aR,6aR,7S,10bR)-6a,10b-Dimethyl-7-((E)-2-(2-oxo-2,5-dihydrofuran-3-yl)vinyl)-3-phenyl-4a,5,6,6a,7,10,10a,10b-octahydro-1H-naphtho[2,1-d][1,3]dioxin-8-yl)methyl 4-Bromo-2-fluorobenzoate]
[1]
  inhibition at 20 µM: 0%
MCF-7 (breast carcinoma)
  inhibition at 20 µM: 44 ± 0.24%
[2]
  inhibition at 20 µM: 30.4 ± 0.9%

## COc1cc(C(=O)OCC2=CCC3[C@](C)(CO)[C@H](O)CC[C@@]3(C)[C@@H]2/C=C/C2=CCOC2=O)cc(OC)c1OC (stereo partly drawn) [Compound 9k, ((1S,5R,6R,8aR)-6-Hydroxy-5-(hydroxymethyl)-5,8a-dimethyl-1-((E)-2-(2-oxo-2,5-dihydrofuran-3-yl)vinyl)-1,4,4a,5,6,7,8,8a-octahydronaphthalen-2-yl)methyl 3,4,5-Trimethoxybenzoate]
A549 (lung carcinoma)
  inhibition at 20 µM: 29.4 ± 0.82%
MCF-7 (breast carcinoma)
  inhibition at 20 µM: 41 ± 0.87%
[2]
  inhibition at 20 µM: 19.8 ± 0.68%
